The source of these data is ChEMBL document CHEMBL1156170, “Enhanced Nrf2-dependent induction of glutathione in mouse embryonic fibroblasts by isoselenocyanate analog of sulforaphane” (Bioorg Med Chem Lett, 2010).

Data set [1] concerns the target T1, Nuclear factor erythroid 2-related factor 2 (Homo sapiens) (UniProt Q16236).
T1 sequence (whole entry): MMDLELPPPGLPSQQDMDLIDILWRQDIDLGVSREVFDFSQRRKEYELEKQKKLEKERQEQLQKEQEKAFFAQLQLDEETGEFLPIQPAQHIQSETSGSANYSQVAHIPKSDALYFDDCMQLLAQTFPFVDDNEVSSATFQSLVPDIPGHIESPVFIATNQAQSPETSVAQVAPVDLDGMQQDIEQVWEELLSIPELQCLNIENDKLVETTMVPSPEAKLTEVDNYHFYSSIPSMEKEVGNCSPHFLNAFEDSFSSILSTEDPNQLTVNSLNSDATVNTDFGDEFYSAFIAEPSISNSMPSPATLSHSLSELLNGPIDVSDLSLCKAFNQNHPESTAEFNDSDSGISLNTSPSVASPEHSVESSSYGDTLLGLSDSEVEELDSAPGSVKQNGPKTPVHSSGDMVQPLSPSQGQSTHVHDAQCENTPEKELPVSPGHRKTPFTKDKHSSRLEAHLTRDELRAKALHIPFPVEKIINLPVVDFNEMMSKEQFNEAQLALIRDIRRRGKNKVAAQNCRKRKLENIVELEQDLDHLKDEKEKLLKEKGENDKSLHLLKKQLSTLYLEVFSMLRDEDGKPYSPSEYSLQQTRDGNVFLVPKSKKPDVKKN
Nature of the data set: Induction of NrF2 in human HepG2 cells at 10 uM after 6 hrs by ARE-luciferase reporter gene assay. Format: functional, cell-based. The method, boiled down:
(§1)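 HepG2 ARE-luciferase reporter cells at 50% confluence, fresh medium with vehicle or 5, 10 or 20 μM compound for 6 h. Washed in PBS, lysed, luciferase activity of extracts read in single-tube luminometer; normalized to vehicle control; mean ± SD of 3 independent experiments.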
(In general: A reporter such as luciferase makes a cellular process visible.)

The target of data set [2] is T2, Nuclear factor erythroid 2-related factor 2 (Mus musculus) (UniProt Q60795).
T2 sequence (whole entry): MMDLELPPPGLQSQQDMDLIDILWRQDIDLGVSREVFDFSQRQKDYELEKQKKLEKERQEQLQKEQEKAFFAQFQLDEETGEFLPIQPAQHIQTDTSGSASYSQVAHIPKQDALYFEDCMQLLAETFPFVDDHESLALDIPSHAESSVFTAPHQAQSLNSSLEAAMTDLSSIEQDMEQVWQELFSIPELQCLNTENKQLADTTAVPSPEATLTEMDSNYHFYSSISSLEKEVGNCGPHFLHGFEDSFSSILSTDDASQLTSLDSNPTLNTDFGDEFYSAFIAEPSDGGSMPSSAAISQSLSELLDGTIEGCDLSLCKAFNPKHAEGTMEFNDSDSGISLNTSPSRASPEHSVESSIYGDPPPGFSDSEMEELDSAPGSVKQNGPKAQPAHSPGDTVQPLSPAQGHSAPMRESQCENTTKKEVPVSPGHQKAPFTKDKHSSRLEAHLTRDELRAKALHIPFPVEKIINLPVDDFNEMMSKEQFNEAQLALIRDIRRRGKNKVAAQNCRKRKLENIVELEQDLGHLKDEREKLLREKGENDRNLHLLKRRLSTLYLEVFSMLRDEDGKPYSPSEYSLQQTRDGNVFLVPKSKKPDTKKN
Nature of the data set: Induction of NrF2-mediated glutathione production in wild type MEF at 20 uM after 24 hrs using Elmans reagent relative to control. It is filed as functional. Summed up: (§2)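 Wildtype or Nrf2−/− MEF at 50% confluence given vehicle or 10 or 20 μM for 0, 6, 9 or 24 h; washed, lysed in 5% metaphosphoric acid, protein removed by centrifugation. Free GSH by enzymatic recycling with Ellman's reagent, absorbance over time; normalized to BCA protein and to vehicle control; mean ± SD, n=3.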

Data set [3] has as its target T1, Nuclear factor erythroid 2-related factor 2 (Homo sapiens). Nature of the data set: Induction of NrF2 in human HepG2 cells at 20 uM after 6 hrs by ARE-luciferase reporter gene assay relative to control. It is filed as functional, cell-based. The method, boiled down:
as §1

In data set [4] the target is T2, Nuclear factor erythroid 2-related factor 2 (Mus musculus). The data set can be described thus: Induction of nuclear NrF2 expression in wild type MEF […] at 10 to 20 uM after 24 hrs by Western blotting relative to control. Format: functional. Summed up: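 Wildtype MEF at 50% confluence treated with vehicle or 10 or 20 μM for 24 h; washed, trypsinized, nuclear extracts prepared. 20 μg nuclear protein per lane, 4-20% gradient gel, nitrocellulose, milk block, primary antibody overnight 4 °C, HRP secondary, chemiluminescence. Nrf2 band normalized to Lamin A, then to vehicle control; mean ± SD, n=3.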
For orientation: A western blot detects proteins with antibodies after separation by electrophoresis.

Data set [5] has the same target. Nature of the data set: Induction of NrF2-mediated glutathione production in wild type MEF at 10 uM after 24 hrs using Elmans reagent relative to control. Format: functional. The method, boiled down: as §2
Data set [6] deals with HepG2. The data set can be described thus: Cytotoxicity against human HepG2 cells assessed as cell viability at 10 uM after 6 hrs by MTS assay. It is filed as functional, cell-based. (Tetrazolium assays rely on reduction of a dye to a coloured formazan, in cell work by metabolically active cells.)
Data set [7] addresses T2, Nuclear factor erythroid 2-related factor 2 (Mus musculus). The data set can be described thus: Reduction of NrF2-mediated glutathione production in wild type MEF at 10 uM after 6 hrs using Elmans reagent relative to control. Format: functional. Also on record: scale not given: the % may be the effect or the level left. The method, boiled down: as §2
For data set [8] the target is unchanged. The data set can be described thus: Reduction of NrF2-mediated glutathione production in wild type MEF at 20 uM after 6 hrs using Elmans reagent relative to control. Further details: scale not given: the % may be the effect or the level left. It is filed as functional. Summed up: as §2
For data set [9] the target is unchanged. Nature of the data set: Induction of nuclear NrF2-mediated GCLc expression in wild type MEF at 20 uM after 24 hrs by Western blotting relative to control. Format: functional. Summed up:
(§3)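 Wildtype or Nrf2−/− MEF at 50% confluence given vehicle or 10 or 20 μM for 24 h; cytoplasmic extracts, 50 μg protein per lane, 4-20% gradient gel, nitrocellulose, western blot for GCLc with HRP secondary and chemiluminescence. GCLc normalized to actin, then to vehicle control; mean ± SD of 3 independent experiments.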

Data set [10] concerns HepG2. The data set can be described thus: Cytotoxicity against human HepG2 cells assessed as cell viability at 50 uM after 6 hrs by MTS assay. Format: functional, cell-based.
For data set [11], the system named is MEF. The data set can be described thus: Induction of glutathione production in NrF2 deficient MEF at 20 uM after 24 hrs using Elmans reagent relative to control. It is filed as functional, Mus musculus. The method, boiled down:
as §2

Data set [12] has as its system MEF. The data set can be described thus: Induction of glutathione production in NrF2 deficient MEF at 10 uM after 24 hrs using Elmans reagent relative to control. It is filed as functional, Mus musculus. The method, boiled down: as §2
The test system of data set [13] is MEF. Nature of the data set: Cytotoxicity against wild type MEF. It is filed as cell-based. The note with it: mouse.
The subject of data set [14] is HepG2. Nature of the data set: Cytotoxicity against human HepG2 cells assessed as cell viability at 20 uM after 6 hrs by MTS assay. As to conditions: HepG2, 6 h, read-out: Activity.
Data set [15] addresses T2, Nuclear factor erythroid 2-related factor 2 (Mus musculus). The data set can be described thus: Ratio of compound to sulforaphane activity for induction of nuclear NrF2 mediated GCLc in wild type MEF. It is filed as functional.
For data set [16], the target named is T1, Nuclear factor erythroid 2-related factor 2 (Homo sapiens). The data set can be described thus: Ratio of compound to sulforaphane for induction of NrF2 in human HepG2 cells. Format: functional, cell-based.
Data set [17] has as its system HepG2. The data set can be described thus: Cytotoxicity against human HepG2 cells assessed as cell viability at 50 uM after 6 hrs by MTS assay relative to control. Format: functional. As to conditions: HepG2, 6 h, read-out: Activity.
Data set [18] concerns the target T1, Nuclear factor erythroid 2-related factor 2 (Homo sapiens). Nature of the data set: Induction of NrF2 in human HepG2 cells after 6 hrs by ARE-luciferase reporter gene assay. Format: functional, cell-based. Summed up:
as §1

Data set [19] has as its system HepG2. Nature of the data set: Cytotoxicity against human HepG2 cells assessed as decrease in cell viability after 6 hrs by MTS assay. Format: functional, cell-based.
The subject of data set [20] is HepG2. The data set can be described thus: Cytotoxicity against human HepG2 cells assessed as decrease in cell viability at 10 to 20 uM after 6 hrs by MTS assay. It is filed as functional, cell-based.
For data set [21], the system named is MEF. Nature of the data set: Cytotoxicity against NrF2 deficient MEF. It is filed as cell-based. As to conditions: mouse.
The target in data set [22] is T2, Nuclear factor erythroid 2-related factor 2 (Mus musculus). Nature of the data set: Induction of NrF2-mediated glutathione production in wild type MEF at 10 uM after 9 hrs using Elmans reagent relative to control. Format: functional. Summed up:
as §2

Data set [23] shares this target. Nature of the data set: Induction of NrF2-mediated glutathione production in wild type MEF at 10 uM after 6 hrs using Elmans reagent relative to control. Format: functional. Summed up: as §2
Data set [24] relates to MEF. Nature of the data set: Induction of GCLc in NrF2-deficient MEF at 20 uM after 24 hrs by Western blotting relative to control. Format: functional, cell-based. The note with it: Mus musculus. The method, boiled down:
as §3

Active and inactive are the calls of the source. The rule behind the calls is not given here.

Regarding `C[S+]([O-])CCCCN=C=S` (centres undefined), the result in data set [1], in data set [3] and in data set [5] was Active. Besides, the outcome in data set [2], in data set [6] and in data set [10] was inactive. Also, the figures for the fold change (FC) in data set [4] and in data set [9] were 3.5 and 3.2, respectively. For the same compound, the Activity in data set [7] came to 40%; in data set [8], 20%.
Regarding `C[S+]([O-])CCCCN=C=[Se]` (centres undefined) [SUFORAPHANE ISOSELENOCYANATE], the outcome in data set [1], in data set [2], in [20], in [22] and in data set [23] was Active. The Activity in data set [3] is 5; in [11], 70%; in data set [5], 160%; in data set [12], 90%; in [7], 40%; in data set [13], “Non-toxic”. Further, the Activity in data set [15] is 30%; in [8], 20%; in [18] it was “Dose-dependent effect”; in [19], “Dose-dependent effect”; in data set [21], “Non-toxic”. Besides, the results for the fold change (FC) in [4] and in data set [9] were 4.5 and 4.1, respectively. Besides, the outcome in data set [6] and in data set [24] was inactive. In addition, in data set [14], the viability at 20 µM is 50%. Moreover, the Ratio in data set [16] is 4. Besides, the viability at 50 µM in [17] is 0%.
For `[Se]=C=NCCc1ccccc1` [PHENETHYLISOSELENOCYANATE], the viability at 50 µM in [17] came to 14%. Also, the outcome in data set [20] was Active.
With `S=C=NCCc1ccccc1`, the result in data set [10] was inactive.
The same measure, in the same setting: to `S=C=NCc1ccccc1` belongs “inactive”.
For the compound `[Se]=C=NCc1ccccc1` [BENZYLISOSELENOCYANATE], in data set [17], the viability at 50 µM was found to be 0%. Further, in [20], the result was Active.
